High-throughput results deposited in PubChem by several laboratories.
This is a sample that favours compounds with a hit; in the whole collection about 1.6% have one here.
TCR-CD3 inh = inhibitors of human TCR-CD3 interaction; actives 0.37% (n = 360,000); TAMRA-labeled TCR probe fluorescence, biochemical; inhibition, % at 9.4 µM; in the data active = inhibition above about 19%;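 note: recombinant mutant TCR 2C K166C tagged with TAMRA read by polarization; 0% = receptor in buffer alone and 100% = receptor with positive control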
eIF4H inh = inhibitors of RNA binding by human eIF4H; eIF4H fluorescence polarization binding assay; inhibition, % at 35 µM; actives 0.94% (n = 290,000);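 note: calls also rest on retests at 20 µM and on dose response follow-up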
RBBP9 inh = human RBBP9 hydrolase inhibition; O75884; recombinant RBBP9, FP-Rh probe fluorescence polarization; inhibition, % at 7.94 µM; actives 0.2% (n = 220,000);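 active = inhibition above the campaign mean of all tested compounds plus 3 SD, cut at about 14% in these data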;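 note: plate controls were DMSO wells with RBBP9 for no effect and wells lacking RBBP9 protein for full effect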
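Measured by – fluorescence polarization · Test system – RBBP9 protein · Input – 2.5 µM RBBP9 dispensing solution, before mixing · Measure – percent inhibition from mP, scaled between DMSO and no-protein wells · Benchmarks – DMSO-treated enzyme wells and wells lacking RBBP9 · Times – preincubation 30 min plus labeling 45 min at 25 °C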
PABP FP inh = blocks human PABP binding to poly(A) RNA; actives 1% (n = 290,000); calls only at 35 µM; fluorescence polarization; AID 2014;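 note: calls also rest on retests at 20 µM and on dose response follow-up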
Target sequence (P11940 whole entry, looked up): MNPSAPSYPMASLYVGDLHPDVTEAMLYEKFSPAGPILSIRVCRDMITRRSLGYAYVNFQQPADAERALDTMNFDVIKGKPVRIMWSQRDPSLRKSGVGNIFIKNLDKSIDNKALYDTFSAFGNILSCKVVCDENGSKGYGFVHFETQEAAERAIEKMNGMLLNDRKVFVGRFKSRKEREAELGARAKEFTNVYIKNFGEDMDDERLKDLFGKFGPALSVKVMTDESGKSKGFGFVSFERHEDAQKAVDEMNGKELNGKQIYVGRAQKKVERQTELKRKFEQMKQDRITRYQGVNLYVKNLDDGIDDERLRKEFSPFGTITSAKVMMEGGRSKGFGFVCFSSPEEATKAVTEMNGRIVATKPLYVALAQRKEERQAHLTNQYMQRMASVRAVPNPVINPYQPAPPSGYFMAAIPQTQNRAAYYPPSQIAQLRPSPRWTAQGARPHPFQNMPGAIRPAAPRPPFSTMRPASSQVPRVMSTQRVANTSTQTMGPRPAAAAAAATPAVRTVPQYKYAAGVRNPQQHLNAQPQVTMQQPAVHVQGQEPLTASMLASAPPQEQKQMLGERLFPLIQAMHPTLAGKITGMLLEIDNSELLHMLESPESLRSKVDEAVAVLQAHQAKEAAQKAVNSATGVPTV
MLLE-PAM2 inh = blocks PAM2 peptide binding to the PABP1 MLLE domain; P11940; GST-MLLE / FITC-PAM2 fluorescence polarization; inhibition, % at 20 µM; actives 0.36% (n = 360,000); in the data active = inhibition above about 35%, passing the limit was not always enough;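 note: plate controls were DMSO wells with GST-MLLE for no effect and wells lacking GST-MLLE protein for full effect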
Starred values were filed as active, the others as inactive; i = inactive; ? = inconclusive; . = no result given; + = active, no number; ! = a repeat was not active. Unless noted, the rule behind the calls is not given here.

SMILES	TCR-CD3 inh	eIF4H inh	RBBP9 inh	PABP FP inh	MLLE-PAM2 inh
Nc1c(C(=O)NCc2ccco2)sc2nc3c(cc12)C(=O)CCC3	1	89*	0	+	14
CCOC(=O)CNC(=O)N(C)[C@H]1C[C@H]2c3[nH]c4c(-c5ccccc5)cccc4c3CCN2C(=O)[C@H]1[C@H](C)O	-1	.	.	.	.
O=C(COc1ccccc1)Nc1nnc(-c2ccco2)o1	5	56	8	+	4
C[C@H](c1ccccc1)N1C[C@@H](COCc2ccccc2)Oc2cccc(N3CCCC3)c2S1(=O)=O	2	.	.	.	.
O=C(O)C(O)c1ccco1 (stereo not given)	.	104*	6	+	-7
CC(C)C[C@@H]1COc2cccc(N3CCCCC3)c2S(=O)(=O)N1	1	.	.	.	.
CCN(c1cccc(C)c1)S(=O)(=O)c1ccc(-c2cc(C)no2)s1	0	88*	.	i	-4
O=C(c1cccc(S(=O)(=O)Nc2ccc(F)cc2)c1)N1CCOCC1	0	.	.	.	-13
O=C(c1sc2cc(F)ccc2c1Cl)N1CCN(c2ccccc2)CC1	-3	76*	-8	+	7
COCCn1c(C)cc(/C=C2\NC(=S)N(C)C2=O)c1C	-1	65	-1	+	-62
CC(=O)Oc1ccc(C(=O)Cc2ccc3ccccc3n2)c(O)c1C	-8	60	-9	i	-53
Oc1cccc(/C=N/Nc2cc(N3CCCC3)nc(N3CCCC3)n2)c1	-11	29*	-6	i	14
O=C1OCC2=Nc3cccc4cccc(c34)N12	4	.	.	.	.
Cn1nnnc1SCc1nc2scc(-c3ccc(Cl)cc3)c2c(=O)[nH]1	1	59*	-11	+	-90
N#Cc1c(NC(=O)c2ccncc2)sc2c1CCC2	.	51*	1	+	7
CCOC(=O)c1c(CSc2ccc(C)cc2)n(C)c2cc(Br)c(O)c(CN(C)C)c12	0	18	-7	i	100*
O=C(O)c1cc(-c2ccco2)nc2ccc(Br)cc12	0	87*	-7	+!	24
COc1ccc2cc(/C=C/C(=O)c3ccco3)c(Cl)nc2c1	.	105	-10	i	.
COc1ccc(CNS(=O)(=O)c2ccc(OC)cc2)cc1	2	-4	5	i	9
CCN(CC)C(=O)CSc1nnc(SCc2ccc(Cl)cc2)s1	5	-16	-7	i	-11
COc1cc(C(=O)NN=C2c3ccccc3-c3ccccc32)cc(OC)c1OC	3	.	.	.	.
Cc1ccc2c(c1)N1C(=O)c3ccccc3C1C1=C(CC(C)(C)CC1=O)N2 (stereo not given)	-5	+	-9	i	10
CNc1ccc(Br)cc(C(=O)/C=C/c2cccc(OC)c2)c1=O	10	80*	9	+	-63
O=C(O)c1ccc(N2C(=O)c3cccc4c(C(=O)O)ccc(c34)C2=O)cc1	9	96*	-2	+	-17
CCCCn1c(SCC(=O)c2ccc(O)c(O)c2)nc2ccsc2c1=O	.	2	-11	i	-2
SMILES	TCR-CD3 inh	eIF4H inh	RBBP9 inh	PABP FP inh	MLLE-PAM2 inh
CC(C)CNC(=O)COC(=O)c1c2c(nc3ccccc13)/C(=C\c1cccs1)CC2	-1	.	.	.	-6
COc1cc2c(cc1NC(=O)c1ccc(C)c([N+](=O)[O-])c1)oc1ccccc12	3	+	-5	i	-15
CC1Sc2ccc(S(=O)(=O)CCC(=O)N3CCN(c4cccc(Cl)c4)CC3)cc2NC1=O (stereo not given)	11	-9	.	i	-3
Cc1c(C(=O)NC(=S)Nc2ccc3c4c(cccc24)CC3)cccc1[N+](=O)[O-]	6	26	-2	i	42*
COCCCN1CN(S(=O)(=O)c2ccc(Cl)cc2)c2nc3ccccc3nc21	-1	50*	1	+	16
O=C(N[C@H](Cc1ccccc1)C(=O)NCCCN1CCCC1=O)[C@H]1O[C@@H](n2ccc(=O)[nH]c2=O)[C@H](O)[C@@H]1O	1	.	.	.	.
CCCCNc1ccc2c(c1)OC[C@H](C)NS2(=O)=O	6	.	.	.	.
CC(=O)Nc1ccc2c(O)cc(S(=O)(=O)O)cc2c1	-1	.	.	.	8
O=C(N/N=C\c1ccccc1OCc1ccccc1)c1ccco1	-8	-9	-8	i	12
COC(=O)[C@]12C[C@H](CC(=O)NCC3CCCCC3)C(=O)N(CCC3=CCCCC3)C1=C[C@H](C(C)(C)C)O[C@@H]2C	5	.	.	.	.
COC(=O)N1C[C@@H]2Oc3nccnc3O[C@@H]2C[C@@H]1c1ccccc1Br	0	.	.	.	.
FC(F)(F)c1cccc(-c2nc3nc(Cl)c(Cl)nc3[nH]2)c1	.	?	-7	+	-29
O=C(O)CC/C(=C\c1cccc(NC(=O)c2ccccc2Cl)c1)c1nc2ccccc2s1	12	58*	-10	+	-5
O=C(CSc1c2c(nc3ccccc13)CCCC2)NCc1ccco1	5	6	-1	i	23
Cc1ccc(-c2nn(-c3ccccc3)cc2C(=O)O)o1	.	102*	-6	+	.
COc1ccc(-c2cc(=O)c3cccc(CC(=O)O)c3o2)cc1	10	.	.	.	.
COc1ccc(C(=O)c2[nH]c(N)c(C(=O)NCCc3c[nH]c4ccccc34)c2-c2ccccc2C(F)(F)F)cc1	-8	.	.	.	.
C1CC2CN(c3nc4nonc4nc3N3CCSCC3)CCN2C1 (stereo not given)	4	60	5	i	52*
COc1ccc(C(=O)O/N=C(\C)c2cnccn2)cc1	8	-4	-1	i	6
NC(CO)C(=O)NNCc1ccc(O)c(O)c1O (stereo not given)	16	97*	-5	+	48*
COc1ccc2cc(CN(CCc3ccccc3)Cc3nnnn3Cc3ccco3)c(=O)[nH]c2c1	5	55*	-7	+	-15
Nc1ncnc2c1ncn2[C@@H]1O[C@H](C(=O)N[C@@H](CCc2ccccc2)C(=O)N2CCN(C(=O)C(F)(F)F)CC2)[C@@H](O)[C@H]1O	10	.	.	.	.
O=C(c1cccc(S(=O)(=O)NCc2ccccc2)c1)N1CCN(c2cccc(C(F)(F)F)c2)CC1	-1	16	.	+	12
Cc1ccc(S(=O)(=O)Nc2ccc(N3CCOCC3)nc2)cc1	9	?	-8	i	-15
Cc1ccc(NC(=O)CSc2nnc(-c3ccco3)c(-c3ccco3)n2)cc1	8	100*	-6	+	21
C[C@@H]1C=CCCO[C@]12C(=O)N(CC1CC1)c1cccc(Br)c12	4	.	.	.	.
CC(C)C[C@@H]1COc2cccc(NC3CC3)c2S(=O)(=O)N1	-2	.	.	.	.
